TCR-CD3 inh: blocks the human TCR-CD3 interaction. TAMRA-labeled TCR probe fluorescence, biochemical. 360,000 tested, 0.37% active. AID 651800. inhibition, % at 9.4 µM; in the data active = inhibition above about 19%;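 note: recombinant mutant TCR 2C K166C tagged with TAMRA read by polarization; 0% = receptor in buffer alone and 100% = receptor with positive control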
SIAE inh: blocks human sialic acid acetylesterase. SIAE FP-Rh probe binding, fluorescence polarization. inhibition, % at 9.66 µM. 370,000 tested, 0.69% active. AID 1053197;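 active = inhibition above a cutoff: mean of compounds within the control limits plus 3 SD of those, cut at about 17% in these data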;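 note: 0% = plate median of compound wells and 100% = probe without SIAE protein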
ABHD4 inh: ABHD4 (mouse) inhibition, primary FP screen; Q8VD66; AID 720543; 370,000 tested, 0.54% active; purified mABHD4, FP-Rh probe fluorescence polarization; inhibition, % at 8.92 µM;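 active = inhibition exceeding the mean over every tested compound plus 3 SD, cut at about 30% in these data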;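 note: 0% = plate median of compound wells and 100% = S159A mutant with DMSO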
Target sequence (Q8VD66 whole entry, looked up): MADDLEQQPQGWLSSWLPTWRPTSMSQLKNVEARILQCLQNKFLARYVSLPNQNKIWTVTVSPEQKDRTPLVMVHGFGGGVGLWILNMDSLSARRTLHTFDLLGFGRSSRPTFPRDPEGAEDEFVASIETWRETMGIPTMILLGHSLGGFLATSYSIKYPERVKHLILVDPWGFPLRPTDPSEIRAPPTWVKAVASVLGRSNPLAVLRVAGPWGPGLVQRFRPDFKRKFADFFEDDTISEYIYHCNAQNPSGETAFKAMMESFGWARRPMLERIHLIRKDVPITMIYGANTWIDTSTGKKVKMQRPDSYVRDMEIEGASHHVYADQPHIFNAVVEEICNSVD
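Material: mouse ABHD4 enzyme, wild type; Benchmarks: S159A mutant high control, sample median low control; Buffer or medium: HEPES pH 7.0, NaCl, Pluronic buffer; Signal: fluorescence polarization; Read-out: percent inhibition of probe binding, normalized to plate controls; Timing: pre-incubation 45 min, probe exposure 60 min, at 25 °C; Dosing: 8.92 µM, single dose.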
HTRA1 inhibitor: blocks human HTRA1 serine peptidase; Q92743; recombinant HTRA1, FP-rhodamine activity-based probe, fluorescence polarization; inhibition, % at 5.96 µM; 340,000 tested, 0.5% active; AID 504803; in the data active = inhibition above about 36%;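 note: 0% = enzyme with DMSO and 100% = wells lacking enzyme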
rCAG binder-1: molecules binding r(CAG) RNA repeats. inhibition, % at 3 µM. r(CAG) RNA repeat, TO-PRO-1 dye displacement fluorescence. 370,000 tested, 1.3% active;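 active = inhibition above the plate cutoff, the mean of all test compounds on that plate plus 3 SD, cut at about 35% in these data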;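 note: 0% = DMSO alone and 100% = 100 µM mitoxantrone as full dye displacement; higher means more dye released from RNA so lower well fluorescence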
rCAG bind conf: r(CAG) RNA repeat binding, confirmation. inhibition, % at 3 µM. shares compounds with rCAG binder-1. TO-PRO-1 dye displacement fluorescence. 4,300 tested, 70% active. AID 652065;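 active = inhibition above a per-plate cutoff, the mean inhibition of sample wells plus 3 SD, cut at about 35% in these data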;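 note: loss of TO-PRO-1 fluorescence as compound displaces dye from 1x1 AA loop RNA; 0% = DMSO only wells and 100% = 100 µM mitoxantrone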
DNA CAG counter: counter-screen for rCAG RNA binders: DNA CAG dye complex inhibitors | d(CAG) DNA oligo TO-PRO-1 dye displacement, fluorescence | shares compounds with rCAG binder-1 | inhibition, % at 3 µM | 4,300 tested, 94% active;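 active = inhibition above its plate's cutoff, the mean test-well inhibition plus 3 SD, cut at about 4.8% in these data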;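 note: 0% = DNA dye mix with DMSO and 100% = 100 µM mitoxantrone; hits displace the dye from DNA and so lower well fluorescence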
DNA CAG DR: disrupts DNA CAG TO-PRO-1 complex in dose response; DNA CAG/GTC duplex TO-PRO-1 dye displacement fluorescence; 250 tested, 20% active; IC50, µM; shares compounds with rCAG binder-1; in the data active = IC50 below about 10 µM
dCAG DNA bind: inhibits DNA CAG/GTC TO-PRO-1 complex, rCAG binder counter-screen. d(CAG) DNA duplex TO-PRO-1 dye displacement, fluorescence. 30 tested, 80% active. IC50, µM. shares compounds with rCAG binder-1
rCAG binder-2: binds r(CAG) RNA repeats in late stage dose response | r(CAG) RNA TO-PRO-1 dye displacement, fluorescence | shares compounds with rCAG binder-1 | 30 tested, 100% active | AID 720651 | IC50, µM
An asterisk follows results filed as active; ! = a repeat was not active. Shown are actives, neighbours in structure and some others; about 2.5% of the full set was active somewhere. Unless noted, the rule behind the calls is not given here.

`CC1(C(=O)NS(=O)(=O)c2ccccc2Cl)CCN1C(=O)C1(c2ccc(Cl)cc2)CC1` (stereo unspecified) gave TCR-CD3 inh -2, SIAE inh -9, ABHD4 inh 6, rCAG binder-1 36*, rCAG bind conf 28 and DNA CAG counter 5.1*.
For CN(C(=O)c1ccc(S(=O)(=O)N2CCCC2)cc1)C1CCS(=O)(=O)C1 (stereo unspecified) the results were TCR-CD3 inh 1, SIAE inh 2, ABHD4 inh 1, HTRA1 inhibitor -1 and rCAG binder-1 -7.
`N#C/C(=C(/O)COC(=O)c1ccc(C#N)cc1)c1nc2ccccc2s1` gave TCR-CD3 inh -8, SIAE inh -9, ABHD4 inh 1, HTRA1 inhibitor -3, rCAG binder-1 38*, rCAG bind conf 40* and DNA CAG counter 17*.
For CC(C)CN(C(=O)COC(=O)CCc1nc2ccccc2s1)c1c(N)n(Cc2ccccc2)c(=O)[nH]c1=O the results were TCR-CD3 inh -3, SIAE inh 6, ABHD4 inh 5, HTRA1 inhibitor -6 and rCAG binder-1 4.
O=C(O)CN1C(=O)/C(=C\c2ccccc2OCc2ccc(Cl)cc2)SC1=S was read as TCR-CD3 inh 6, SIAE inh -16, ABHD4 inh -39, HTRA1 inhibitor -67, rCAG binder-1 74*, rCAG bind conf 84* and DNA CAG counter 47*.
`O=C(O)c1ccc(N2N=C(c3ccccc3)CC2c2ccccc2)cc1` (stereo unspecified) gave TCR-CD3 inh 9, SIAE inh 8, ABHD4 inh 28, HTRA1 inhibitor -11, rCAG binder-1 44*, rCAG bind conf 47* and DNA CAG counter 12*.
`CCN(CC)N=Nc1ccc(S(=O)(=O)Nc2nc(C)cc(C)n2)cc1` gave TCR-CD3 inh 5, SIAE inh -1, ABHD4 inh 0, HTRA1 inhibitor 2, rCAG binder-1 43*!, rCAG bind conf 5 and DNA CAG counter -2.
CCc1nnc(NS(=O)(=O)c2ccc(NCc3cc(Cl)ccc3O)cc2)s1 was read as TCR-CD3 inh -3, SIAE inh 0, ABHD4 inh -22, HTRA1 inhibitor -22, rCAG binder-1 65*, rCAG bind conf 46* and DNA CAG counter 14*.
`CCc1c(O)nc(SCC(=O)Nc2nc3ccccc3s2)n(C2CCCCC2)c1=O` gave TCR-CD3 inh 2, SIAE inh -4, ABHD4 inh -7, HTRA1 inhibitor 0, rCAG binder-1 40*, rCAG bind conf 48* and DNA CAG counter 15*.
For COc1ccc(/C(=N\Nc2ccccc2C(=O)O)c2ccccc2)cc1 the results were TCR-CD3 inh 13, SIAE inh 11, ABHD4 inh 24, HTRA1 inhibitor 0, rCAG binder-1 50*, rCAG bind conf 43* and DNA CAG counter 12*.
`[N-]=[N+]=NC(c1ccccc1)c1nc2ccccc2[nH]c1=O` (stereo unspecified) gave TCR-CD3 inh -1, SIAE inh 1, ABHD4 inh 0, HTRA1 inhibitor -1, rCAG binder-1 44*, rCAG bind conf 4 and DNA CAG counter 3.
For COc1cc(OC)c(NC(=O)Nc2ccc(OC)c(OC)c2)cc1Cl the results were TCR-CD3 inh -3, SIAE inh -2, ABHD4 inh 0, HTRA1 inhibitor -6 and rCAG binder-1 -3.
For O=C1CCCC2=C1Sc1ccc(Cl)cc1N2 the results were TCR-CD3 inh -2, SIAE inh 7, ABHD4 inh 5, HTRA1 inhibitor 13 and rCAG binder-1 -10.
Screening CSCC[C@@H](Nc1nc(-c2ccccc2)nc2c1oc1ccccc12)C(=O)O returned TCR-CD3 inh 8, SIAE inh -19, ABHD4 inh -16, HTRA1 inhibitor -30, rCAG binder-1 69*, rCAG bind conf 71* and DNA CAG counter 25*.
Screening Cc1ccc2nc(-c3cccc(Br)c3)c(Cc3cccc(F)c3)n2c1 returned TCR-CD3 inh -2, SIAE inh 0, ABHD4 inh -5 and rCAG binder-1 7.
`NC(c1csc(NC(=O)Nc2cccc(Cl)c2)n1)C1CCCCC1` (stereo unspecified) gave TCR-CD3 inh 6, SIAE inh -5, ABHD4 inh 10, rCAG binder-1 47*, rCAG bind conf 31 and DNA CAG counter 5.9*.
For COc1ccc2c(c1)CCC1(C)CC(=O)C=C21 (stereo unspecified) the results were TCR-CD3 inh 0, SIAE inh 5, ABHD4 inh -2, HTRA1 inhibitor 3 and rCAG binder-1 2.
Screening Cc1ccc(S(=O)(=O)Oc2ccc(/C=C3/C(=N)N4C(=NC3=O)SN=C4S(C)(=O)=O)cc2)cc1 returned TCR-CD3 inh 0, SIAE inh -19, ABHD4 inh 0, HTRA1 inhibitor -15 and rCAG binder-1 32.
Screening CCOc1ccccc1NC(=O)CCN1CCN(S(=O)(=O)c2ccc(Br)cc2)CC1 returned TCR-CD3 inh 4, SIAE inh 4, ABHD4 inh -2, HTRA1 inhibitor -6, rCAG binder-1 36*, rCAG bind conf 3 and DNA CAG counter 1.
COC(=O)c1ccccc1NC1OC(=O)c2ccccc21 (stereo unspecified) was read as TCR-CD3 inh 2, SIAE inh -8, ABHD4 inh -19, HTRA1 inhibitor -5 and rCAG binder-1 6.
`COc1cccc2sc(Nc3nnc(-c4ccc(F)cc4)o3)nc12` gave TCR-CD3 inh 1, SIAE inh 2, ABHD4 inh 10, HTRA1 inhibitor 9, rCAG binder-1 62*, rCAG bind conf 72*, DNA CAG counter 28* and DNA CAG DR >30.
C[C@@H]1CN([C@H](C)CO)C(=O)c2c(c3ccccc3n2C)-c2ccccc2CO[C@H]1CN(C)Cc1ccccc1 was read as TCR-CD3 inh -6, SIAE inh -2, ABHD4 inh 2, HTRA1 inhibitor -17 and rCAG binder-1 5.

Compound activity from PubChem.
